{
  "source": "ChEMBL document CHEMBL1137311",
  "about": "“Peptide inhibitors of West Nile NS3 protease: SAR study of tetrapeptide aldehyde inhibitors” (J Med Chem, 2006)",
  "note": "pIC50: −log10 of the molar value. Non-standard residues stand in square brackets, D forms with d. Residues, ends and D or L forms follow the SMILES beside them. *: point of attachment. NMeR = CN[C@@H](CCCNC(=N)N)C(=O)O; NMeK = CN[C@@H](CCCCN)C(=O)O; NMeNle = CCCC[C@H](NC)C(=O)O; Phg = N[C@H](C(=O)O)c1ccccc1; dNle = CCCC[C@@H](N)C(=O)O; Nle = CCCC[C@H](N)C(=O)O; Bz = O=C(c1ccccc1)*",
  "data": [
    {"assay": "Inhibition of West Nile virus NS3 protease", "procedure,_shortened": "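Enzyme: WNV CF40-gly-NS3pro187 conjugate at 50 nM, preincubated with a range of inhibitor concentrations for 30 min at 37 °C. Buffer: 50 mM Tris pH 8.5 with 1 mM CHAPS. Reaction started with 20 µM Bz-nKRR-AMC. Fluorescence (ex 385/em 465 nm) followed continuously. IC50 from nonlinear fit of initial velocities, each point in duplicate within a single experiment.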", "values": [
      {"smiles": "C[C@H](NC(=O)c1ccccc1)C(=O)N[C@@H](CCCCN)C(=O)N[C@@H](CCCNC(=N)N)C(=O)N[C@H](C=O)CCCNC(=N)N", "note": "(Bz-AKRR-aldehyde)", "pIC50": 6.15},
      {"smiles": "NCCCC[C@H](NC(=O)[C@H](Cc1ccccc1)NC(=O)c1ccccc1)C(=O)N[C@@H](CCCN=C(N)N)C(=O)N[C@H](C=O)CCCN=C(N)N", "note": "(Bz-FKRR-aldehyde)", "pIC50": 5.92},
      {"smiles": "CCCC[C@@H](C(=O)N[C@@H](CCCCN)C(=O)N[C@@H](CCCN=C(N)N)C(=O)N[C@H](C=O)CCCN=C(N)N)N(C)C(=O)c1ccccc1", "note": "(Bz-[NMeNle]KRR-aldehyde)", "pIC50": 5.03},
      {"smiles": "CCCC[C@H](NC(=O)c1ccccc1)C(=O)N[C@@H](C)C(=O)N[C@@H](CCCNC(=N)N)C(=O)N[C@H](C=O)CCCNC(=N)N", "note": "(Bz-[Nle]ARR-aldehyde)", "pIC50": 5.42},
      {"smiles": "CCCC[C@H](NC(=O)c1ccccc1)C(=O)N[C@@H](Cc1ccccc1)C(=O)N[C@@H](CCCNC(=N)N)C(=O)N[C@H](C=O)CCCNC(=N)N", "note": "(Bz-[Nle]FRR-aldehyde)", "pIC50": 5.38},
      {"smiles": "CCCC[C@H](NC(=O)c1ccccc1)C(=O)N[C@@H](CCCCN)C(=O)N[C@@H](C)C(=O)N[C@H](C=O)CCCN=C(N)N", "note": "(Bz-[Nle]KAR-aldehyde)", "pIC50": 3.58},
      {"smiles": "CCCC[C@H](NC(=O)c1ccccc1)C(=O)N[C@@H](CCCCN)C(=O)N[C@@H](Cc1ccccc1)C(=O)N[C@H](C=O)CCCNC(=N)N", "note": "(Bz-[Nle]KFR-aldehyde)", "pIC50": 3.97},
      {"smiles": "CCCC[C@H](NC(=O)c1ccccc1)C(=O)N[C@@H](CCCCN)C(=O)N[C@@H](CCCCN)C(=O)N[C@H](C=O)CCCNC(=N)N", "note": "(Bz-[Nle]KKR-aldehyde)", "pIC50": 5.72},
      {"smiles": "CCCC[C@H](NC(=O)c1ccccc1)C(=O)N[C@@H](CCCCN)C(=O)N[C@@H](CCCN=C(N)N)C(=O)N[C@@H](C)C=O", "note": "(Bz-[Nle]KRA-aldehyde)", "pIC50": 5.34},
      {"smiles": "CCCC[C@H](NC(=O)c1ccccc1)C(=O)N[C@@H](CCCCN)C(=O)N[C@@H](CCCNC(=N)N)C(=O)N[C@H](C=O)Cc1ccccc1", "note": "(Bz-[Nle]KRF-aldehyde)", "pIC50": 3.96},
      {"smiles": "CCCC[C@H](NC(=O)c1ccccc1)C(=O)N[C@@H](CCCCN)C(=O)N[C@@H](CCCNC(=N)N)C(=O)N[C@H](C=O)Cc1cnc[nH]1", "note": "(Bz-[Nle]KRH-aldehyde)", "pIC50": 4.37},
      {"smiles": "CCCC[C@H](NC(=O)c1ccccc1)C(=O)N[C@@H](CCCCN)C(=O)N[C@@H](CCCNC(=N)N)C(=O)N[C@H](C=O)CCCCN", "note": "(Bz-[Nle]KRK-aldehyde)", "pIC50": 4.24},
      {"smiles": "CCCC[C@H](NC(=O)c1ccccc1)C(=O)N[C@@H](CCCCN)C(=O)N[C@@H](CCCNC(=N)N)C(=O)N[C@H](C=O)CCCNC(=N)N", "note": "(Bz-[Nle]KRR-aldehyde)", "pIC50": 5.39},
      {"smiles": "CCCC[C@H](NC(=O)c1ccccc1)C(=O)N[C@@H](CCCCN)C(=O)N[C@@H](CCCN=C(N)N)C(=O)N[C@H](C=O)Cc1c[nH]c2ccccc12", "note": "(Bz-[Nle]KRW-aldehyde)", "pIC50": 5.00},
      {"smiles": "CCCC[C@H](NC(=O)c1ccccc1)C(=O)N[C@@H](CCCCN)C(=O)N[C@@H](CCCNC(=N)N)C(=O)N[C@H](C=O)c1ccccc1", "note": "(Bz-[Nle]KR[Phg]-aldehyde)", "pIC50": 4.04},
      {"smiles": "CCCC[C@H](NC(=O)c1ccccc1)C(=O)N[C@@H](CCCCN)C(=O)N[C@@H](CCCN=C(N)N)C(=O)N[C@@H](C=O)CCCN=C(N)N", "note": "(Bz-[Nle]KR[dR]-aldehyde)", "pIC50": 4.85},
      {"smiles": "CCCC[C@H](NC(=O)c1ccccc1)C(=O)N[C@@H](CCCCN)C(=O)N(C)[C@@H](CCCN=C(N)N)C(=O)N[C@H](C=O)CCCN=C(N)N", "note": "(Bz-[Nle]K[NMeR]R-aldehyde)", "pIC50": 4.24},
      {"smiles": "CCCC[C@H](NC(=O)c1ccccc1)C(=O)N[C@@H](CCCCN)C(=O)N[C@H](CCCN=C(N)N)C(=O)N[C@H](C=O)CCCN=C(N)N", "note": "(Bz-[Nle]K[dR]R-aldehyde)", "pIC50": 3.89},
      {"smiles": "CCCC[C@H](NC(=O)c1ccccc1)C(=O)N1CCC[C@H]1C(=O)N[C@@H](CCCN=C(N)N)C(=O)N[C@H](C=O)CCCN=C(N)N", "note": "(Bz-[Nle]PRR-aldehyde)", "pIC50": 4.84},
      {"smiles": "CCCC[C@H](NC(=O)c1ccccc1)C(=O)N(C)[C@@H](CCCCN)C(=O)N[C@@H](CCCN=C(N)N)C(=O)N[C@H](C=O)CCCN=C(N)N", "note": "(Bz-[Nle][NMeK]RR-aldehyde)", "pIC50": 4.13},
      {"smiles": "CCCC[C@H](NC(=O)c1ccccc1)C(=O)N[C@H](CCCCN)C(=O)N[C@@H](CCCN=C(N)N)C(=O)N[C@H](C=O)CCCN=C(N)N", "note": "(Bz-[Nle][dK]RR-aldehyde)", "pIC50": 4.62},
      {"smiles": "CCCC[C@@H](NC(=O)c1ccccc1)C(=O)N[C@@H](CCCCN)C(=O)N[C@@H](CCCN=C(N)N)C(=O)N[C@H](C=O)CCCN=C(N)N", "note": "(Bz-[dNle]KRR-aldehyde)", "pIC50": 5.59}
    ]}
  ]
}
